In ChEMBL document CHEMBL3745635, “Cytotoxic Orbitide from the Latex of Croton urucurana” (J Nat Prod, 2015):
In brackets after ≈: the same amount, converted by molar mass. Residues, ends and D or L forms follow the SMILES beside them.

Legend:
[1] = Cytotoxicity against human PC3 cells assessed as growth inhibition after 48 hrs by sulforhodamine B assay; assay type: functional; details: PC-3, 48 h
Procedure, shortened: (§1)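 Cells seeded at 7.5 × 10^3 per well. Samples were dissolved in DMSO, aliquoted and stored at −20 °C. GI50 values are means of three independent experiments, each run in triplicate. Doxorubicin served as positive control.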

HepG2 = test: Cytotoxicity against human HepG2 cells assessed as growth inhibition after 48 hrs by sulforhodamine B assay; assay type: functional; details: HepG2, 48 h; procedure, shortened: as §1
786-0 = test: Cytotoxicity against human 786-0 cells assessed as growth inhibition after 48 hrs by sulforhodamine B assay; assay type: functional; details: 786-0, 48 h; procedure, shortened: as §1
[2] = Cytotoxicity against human NCI-ADR-RES cells assessed as growth inhibition after 48 hrs by sulforhodamine B assay; assay type: functional; procedure, shortened: as §1
MCF7 = test: Cytotoxicity against human MCF7 cells assessed as growth inhibition after 48 hrs by sulforhodamine B assay; assay type: functional; details: MCF7, 48 h; procedure, shortened: as §1
[3] = Cytotoxicity against mouse NIH/3T3 cells assessed as growth inhibition after 48 hrs by sulforhodamine B assay; assay type: cell-based, NIH3T3; procedure, shortened: as §1
HT-29 = test: Cytotoxicity against human HT-29 cells assessed as growth inhibition after 48 hrs by sulforhodamine B assay; assay type: functional; details: HT-29, 48 h; procedure, shortened: as §1

Compound | GI50 [1] | GI50 (HepG2) | GI50 (786-0) | GI50 [2] | GI50 (MCF7) | GI50 at 48 h [3] | GI50 (HT-29)
COc1cccc2c1C(=O)c1c(O)c3c(c(O)c1C2=O)C[C@@](O)(C(=O)CO)C[C@@H]3O[C@H]1C[C@H](N)[C@H](O)[C@H](C)O1 [DOXORUBICIN] | 0.22 µg/mL (≈ 0.405 µM) | 0.25 µg/mL (≈ 0.46 µM) | 0.15 µg/mL (≈ 0.276 µM) | 5.1 µM | 0.07 µg/mL (≈ 0.129 µM) | 4 µM | 0.85 µg/mL (≈ 1.56 µM)
CC(C)C[C@@H]1NC(=O)[C@H](CO)NC(=O)CNC(=O)[C@H](CC(C)C)NC(=O)[C@H](CC(N)=O)NC(=O)CNC(=O)[C@H](Cc2ccccc2)NC(=O)[C@H](C)NC(=O)CNC1=O (cyclo(AFGNLGSLG)) | 29.8 µg/mL (≈ 36.5 µM) | 41.3 µg/mL (≈ 50.6 µM) | 18.7 µg/mL (≈ 22.9 µM) | 4.8 µM | 35.5 µg/mL (≈ 43.4 µM) | > 306 µM | 37.3 µg/mL (≈ 45.6 µM)
